Test results: ChEMBL document CHEMBL2029242 (J Med Chem, 2012)

Key:
[1] = test system: A-375; assay: Cytotoxicity against human A375 cells expressing BRAF V600E mutant after 72 hrs by cell titer blue assay; assay type: functional, cell-based; details: A-375, 72 h
How it was run: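 Cells were grown in ATCC-recommended media and kept overnight in 0.5% serum. They were then exposed to compound for 72 h, and Cell Titer Blue was added for 3 h. EC50 came from fluorometric concentration−response curves, run in duplicate and repeated at least once.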

[2] = molecular target: T1, Serine/threonine-protein kinase B-raf (Homo sapiens, UniProt P15056, V600E)
[3] = molecular target: T1, Serine/threonine-protein kinase B-raf; remark: listed apart in the source
[4] = Cmax in Sprague-Dawley rat at 10 mg/kg, po; assay type: ADME, organism-based; parameters: dose 10 mg/kg, route oral; details: in vivo
How it was run: (§1)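 Single-dose PK. Rats: male Sprague−Dawley, jugular-catheterized, 1 mg/kg iv in 3:1 PEG400/water (n = 2) and 10 mg/kg po in Pharmatek #6 (n = 3). Female athymic nude mice: 100 mg/kg po in Pharmatek #6 (n = 3). Beagle dogs and male cynomolgus monkeys (n = 3): crossover, 1 mg/kg iv and 10 mg/kg po in 22% HPβCD, overnight fast. Plasma LC-MS/MS to 24 h; noncompartmental parameters, mean ± SD.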

[5] = Terminal half life in Sprague-Dawley rat at 1 mg/kg, iv and 10 mg/kg, po; assay type: ADME, organism-based; details: in vivo, read-out: beta t1/2 (converted)
How it was run: (§2)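 Male Sprague-Dawley rats (250–350 g, jugular-catheterized) received a single dose either iv at 1 mg/kg in 3:1 PEG400/water (n = 2) or po at 10 mg/kg in Pharmatek #6 (n = 3). Plasma was sampled at 5 min (iv only), 15 and 30 min, and 1, 2, 4, 6 and 24 h. Samples were analyzed by LC-MS/MS after acetonitrile precipitation. Parameters came from noncompartmental linear-trapezoidal analysis of individual animals.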

[6] = Tmax in Sprague-Dawley rat at 10 mg/kg, po; assay type: ADME, organism-based; parameters: dose 10 mg/kg, route oral; details: in vivo; how it was run: as §2
[7] = AUC (infinity) in Sprague-Dawley rat at 10 mg/kg, po; assay type: ADME, organism-based; parameters: time infinity, dose 10 mg/kg, route oral; details: plasma; how it was run: as §1
[8] = Volume of distribution in Sprague-Dawley rat at 1 mg/kg, iv and 10 mg/kg, po; assay type: ADME, organism-based; details: in vivo; how it was run: as §2
[9] = Oral bioavailability in Sprague-Dawley rat at 10 mg/kg; assay type: ADME, organism-based; details: in vivo; how it was run: as §2
[10] = Stability in rat liver microsomes assessed as compound remaining at 1 uM after 60 mins; assay type: ADME, Microsome; details: read-out: Stability
How it was run: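 Pooled liver microsomes (0.5 mg/mL) were premixed with 0.1 M phosphate buffer pH 7.4, 6.5 mM MgCl2 and test compound (1 μM final, 0.2% DMSO). NADPH (1 mM) started the reaction at 37 °C, in duplicate. Minus-NADPH and testosterone controls were included. Aliquots were taken at 0, 5, 15, 30 and 60 min and quenched in acetonitrile containing internal standard.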

[11] = Clearance in Sprague-Dawley rat at 1 mg/kg, iv and 10 mg/kg, po; assay type: ADME, organism-based; details: in vivo; how it was run: as §1

T1 sequence (P15056 2-766 V600E limits assumed): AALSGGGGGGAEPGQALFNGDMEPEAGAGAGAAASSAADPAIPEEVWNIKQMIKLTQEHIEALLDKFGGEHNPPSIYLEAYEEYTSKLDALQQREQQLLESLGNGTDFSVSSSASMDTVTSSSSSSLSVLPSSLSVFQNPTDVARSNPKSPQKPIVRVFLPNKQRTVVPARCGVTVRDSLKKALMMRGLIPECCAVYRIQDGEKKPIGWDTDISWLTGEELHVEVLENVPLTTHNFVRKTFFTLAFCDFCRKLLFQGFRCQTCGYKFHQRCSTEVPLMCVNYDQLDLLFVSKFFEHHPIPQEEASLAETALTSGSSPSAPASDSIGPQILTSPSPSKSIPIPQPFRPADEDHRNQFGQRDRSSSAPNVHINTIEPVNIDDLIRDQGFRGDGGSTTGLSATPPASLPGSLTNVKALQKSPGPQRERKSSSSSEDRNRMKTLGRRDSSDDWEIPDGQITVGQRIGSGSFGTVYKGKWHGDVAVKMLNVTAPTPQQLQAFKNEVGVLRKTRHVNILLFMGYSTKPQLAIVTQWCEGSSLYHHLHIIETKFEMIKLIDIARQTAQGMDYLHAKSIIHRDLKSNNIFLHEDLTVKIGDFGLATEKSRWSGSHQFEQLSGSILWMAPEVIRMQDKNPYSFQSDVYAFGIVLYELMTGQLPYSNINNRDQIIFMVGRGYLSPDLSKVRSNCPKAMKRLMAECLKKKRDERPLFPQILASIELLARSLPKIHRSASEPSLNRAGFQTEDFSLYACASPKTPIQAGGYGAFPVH

Compound | IC50 [1] [µM] | IC50 [2] [µM] | Kd [3] [µM] | Cmax [4] [µM] | half-life [5] [h] | Tmax [6] [h] | AUC(0-inf) [7] [µM·h] | Vd [8] [L/kg] | bioavailability [9] [%] | remaining at 1 h, 1 µM [10] [%] | clearance [11] [L/h/kg]
COc1cc2ncnc(Sc3cccc(NC(=O)Nc4cc(C(C)(C)F)no4)c3)c2cc1OC | 1.47 | 0.084 | 0.039 |  |  |  |  |  |  |  | 
COc1cc2ncnc(Oc3cccc(NC(=O)Nc4cc(C(C)(C)F)on4)c3)c2cc1OC | 0.493 | 0.276 | 0.029 | 21.1 | 3.5 | 2 | 127 | 0.5 | 100 | 92 | 0.174
COc1cc2ncnc(Oc3cccc(NC(=O)Nc4cc(C(F)(F)F)no4)c3)c2cc1OC | 5.15 | 2.23 | 0.078 |  |  |  |  |  |  |  | 
COCC(C)(C)c1cc(NC(=O)Nc2cccc(Oc3ncnc4cc(OC)c(OC)cc34)c2)no1 | 1.55 | 0.324 | 0.151 |  |  |  |  |  |  |  | 
COc1cc2ncnc(Oc3cccc(NC(=O)Nc4cc(C5CCCC5)no4)c3)c2cc1OC | 4.38 | 1.13 | 0.122 |  |  |  |  |  |  |  | 
COc1cc2ncnc(Oc3cccc(NC(=O)Nc4cc(C(C)(C)F)no4)c3)c2cc1OC | 0.125 | 0.155 | 0.044 | 7.9 | 4.7 | 2 | 42 | 0.6 | 48 | 82 | 0.24
COc1cc2ncnc(Oc3cccc(NC(=O)Nc4cc(C(C)(C)C)nn4C4CCCCC4)c3)c2cc1OC | > 15 | > 1.67 | 0.174 |  |  |  |  |  |  |  | 
COc1cc2ncnc(Oc3cccc(NC(=O)Nc4cc(C(C)(CF)CF)on4)c3)c2cc1OC | 0.145 | 0.109 | 0.045 |  |  |  |  |  |  |  | 
COc1cc2ncnc(Oc3cccc(NC(=O)Nc4cc(C(C)(C)C)nn4C)c3)c2cc1OC | 4.27 | 0.336 | 0.087 |  |  |  |  |  |  |  | 
COc1cc2ncnc(Oc3cccc(NC(=O)Nc4cc(C(C)C)no4)c3)c2cc1OC | 2.96 | 0.34 | 0.031 |  |  |  |  |  |  |  | 
COc1cc2ncnc(Oc3cccc(NC(=O)Nc4cc(C(C)(C)C(F)(F)F)nn4-c4ccccc4)c3)c2cc1OC |  | 0.062 | 0.271 |  |  |  |  |  |  |  | 
COc1cc2ncnc(Oc3cccc(NC(=O)Nc4cc(C)on4)c3)c2cc1OC | > 15 | > 15 | 0.678 |  |  |  |  |  |  |  | 
COc1cc2ncnc(Oc3cccc(NC(=O)Nc4cc(C5(C(F)(F)F)CCC5)no4)c3)c2cc1OC | 2.24 | 0.308 | 0.129 |  |  |  |  |  |  |  | 
COc1cc2ncnc(Oc3cccc(NC(=O)Nc4cc(C(C)(C)C#N)no4)c3)c2cc1OC | 6.16 | 0.332 | 0.048 |  |  |  |  |  |  |  | 
COc1cc2ncnc(Sc3cccc(NC(=O)Nc4cc(C(C)(C)C(F)(F)F)on4)c3)c2cc1OC | > 15 | 0.142 | 0.074 |  |  |  |  |  |  |  | 
COc1cc2ncnc(Oc3cccc(NC(=O)Nc4cnn(C(C)(C)C)c4)c3)c2cc1OC | > 15 | 1.13 | 0.075 |  |  |  |  |  |  |  | 
COc1cc2ncnc(Oc3cccc(NC(=O)Nc4cc(C(C)(C)CO)on4)c3)c2cc1OC | > 15 | 0.649 | 0.049 |  |  |  |  |  |  |  | 
COc1cc2ncnc(Oc3cccc(NC(=O)Nc4cc(C(C)C)on4)c3)c2cc1OC | 0.527 | 0.355 | 0.019 |  |  |  |  |  |  |  | 

Compound | IC50 [1] [µM] | IC50 [2] [µM] | Kd [3] [µM] | Cmax [4] [µM] | half-life [5] [h] | Tmax [6] [h] | AUC(0-inf) [7] [µM·h] | Vd [8] [L/kg] | bioavailability [9] [%] | remaining at 1 h, 1 µM [10] [%] | clearance [11] [L/h/kg]
COc1cc2ncnc(Oc3cccc(NC(=O)Nc4cc(C(C)(CF)CF)no4)c3)c2cc1OC | 1.99 | 0.339 | 0.132 |  |  |  |  |  |  |  | 
COc1cc2ncnc(Oc3cccc(NC(=O)Nc4cc(C(C)(C)C)nn4C(C)C)c3)c2cc1OC | 0.543 | 0.505 | 0.085 |  |  |  |  |  |  |  | 
COc1cc2ncnc(Oc3cccc(NC(=O)Nc4ccc(C(C)(C)C)cc4)c3)c2cc1OC | 3.49 |  |  |  |  |  |  |  |  |  | 
COc1cc2ncnc(Oc3cccc(NC(=O)Nc4cc(C(C)(C)C)nn4Cc4ccccc4)c3)c2cc1OC | 1.87 | 0.48 | 0.175 |  |  |  |  |  |  |  | 
COc1cc2ncnc(Oc3cccc(NC(=O)Nc4cc(C(C)(C)C(F)(F)F)no4)c3)c2cc1OC | 0.549 | 0.174 | 0.066 | 4.7 |  | 1.7 | 40.7 |  |  |  | 
COc1cc2ncnc(Oc3cccc(NC(=O)Nc4cc(C(C)(C)C)nn4CC(C)C)c3)c2cc1OC | 1.16 | 0.681 | 0.101 |  |  |  |  |  |  |  | 
COc1cc2ncnc(Oc3cccc(NC(=O)Nc4cc(C(C)(C)C)no4)c3)c2cc1OC |  |  |  | 0.7 | 8.2 | 0.8 | 1.9 | 1 | 6 | 51 | 0.588
COc1cc2ncnc(Oc3cccc(NC(=O)Nc4cccc(C(C)(C)C)c4)c3)c2cc1OC | 1.77 |  |  |  |  |  |  |  |  |  | 
COc1cc2ncnc(Oc3cccc(NC(=O)Nc4cc(C5CCCC5)on4)c3)c2cc1OC | 0.488 | 0.134 | 0.037 |  |  |  |  |  |  |  | 
COc1cc2ncnc(Oc3cccc(NC(=O)Nc4cc(C(C)(C)C)nn4-c4ccccc4)c3)c2cc1OC |  | 0.021 | 0.295 | 6.7 | 4.2 | 1.3 | 25.9 | 0.3 | 33 |  | 0.186
COc1cc2ncnc(Sc3cccc(NC(=O)Nc4cc(C(C)(CF)CF)on4)c3)c2cc1OC | 0.223 | 0.093 | 0.05 |  |  |  |  |  |  |  | 
COc1cc2ncnc(Oc3cccc(NC(=O)Nc4cc(C(C)(C)C)on4)c3)c2cc1OC | 0.328 |  |  | 11 | 19.2 | 0.8 | 17 | 0.5 | 49 | 46 | 0.438
COc1cc2ncnc(Oc3cccc(NC(=O)Nc4cc(-c5ccccc5)no4)c3)c2cc1OC | 7.07 | > 15 | 1.45 |  |  |  |  |  |  |  | 
COc1cc2ncnc(Oc3cccc(NC(=O)Nc4cc(C5(C(F)(F)F)CC5)on4)c3)c2cc1OC | 0.117 | 0.183 | 0.027 |  |  |  |  |  |  |  | 
COc1cc2ncnc(Oc3cccc(NC(=O)Nc4cc(-c5ccccc5)on4)c3)c2cc1OC | > 15 | 0.956 | 0.136 |  |  |  |  |  |  |  | 
COc1cc2ncnc(Oc3cccc(NC(=O)Nc4cc(C(C)(F)F)no4)c3)c2cc1OC | 0.694 | 0.645 | 0.076 |  |  |  |  |  |  |  | 
COc1cc2ncnc(Sc3cccc(NC(=O)Nc4cc(C5(C(F)(F)F)CC5)on4)c3)c2cc1OC | 0.222 | 0.469 | 0.031 |  |  |  |  |  |  |  | 
